Source: PubChem BioAssay (Sanford-Burnham Center for Chemical Genomics)
Only some compounds are listed: those with a hit (about 0.79% of all), similar ones and a draw of the others.
bIAP inhibitor = bovine intestinal alkaline phosphatase inhibitors, primary screen, selectivity assay for TNAP inhibitor project, biochemical, bovine IAP, CDP-star luminescence | purified bovine IAP, 30 min | inhibition, % at 20 µM | 190,000 tested, under 10 active;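 active = over 50% inhibition of intestinal alkaline phosphatase at 20 µM in the single-dose screen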
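System: Purified bovine intestinal alkaline phosphatase (IAP) enzyme | Input: IAP diluted 1/65,000,000 in the well | Also added: CDP-star chemiluminescent phosphatase substrate, 30 µM final | Dosing: 20 µM single dose | Times: Enzyme reaction for 30 min at room temperature | Detection: Luminescence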
hIAP inh = human IAP inhibitors, primary screen, biochemical, luminescence, uHTS | Intestinal-type alkaline phosphatase (Homo sapiens), P09923 | purified IAP, CDP-Star luminescence, 30 min | inhibition, % at 10 µM | actives 0.12% (n = 330,000);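 active = inhibition reaching a set limit with compound at 10 µM in the primary screen, cut at about 35% in these data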;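 note: plate controls were DMSO wells with enzyme for no effect and no-enzyme buffer wells for full effect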
Target sequence (P09923 whole entry, looked up): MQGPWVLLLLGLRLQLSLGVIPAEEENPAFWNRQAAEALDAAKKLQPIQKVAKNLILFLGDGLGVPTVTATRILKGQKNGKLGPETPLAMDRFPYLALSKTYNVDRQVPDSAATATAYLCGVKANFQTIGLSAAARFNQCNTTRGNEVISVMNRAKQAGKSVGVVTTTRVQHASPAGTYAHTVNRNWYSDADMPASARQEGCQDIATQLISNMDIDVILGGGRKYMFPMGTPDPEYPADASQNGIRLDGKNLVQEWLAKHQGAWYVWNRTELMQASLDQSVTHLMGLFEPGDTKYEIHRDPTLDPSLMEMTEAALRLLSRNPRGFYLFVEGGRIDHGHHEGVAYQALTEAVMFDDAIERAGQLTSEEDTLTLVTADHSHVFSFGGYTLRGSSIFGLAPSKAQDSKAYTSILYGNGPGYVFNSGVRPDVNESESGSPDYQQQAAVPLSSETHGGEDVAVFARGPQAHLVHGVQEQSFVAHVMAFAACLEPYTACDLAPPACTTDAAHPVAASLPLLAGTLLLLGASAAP
mIAP act = activators of mouse IAP, primary screen, biochemical, luminescence, uHTS; intestinal alkaline phosphatase [Mus musculus]; muIAP, CDP-Star luminescence, 30 min; hits give high values; 1 = vehicle-only enzyme signal, 0 = enzyme-free wells; activation factor at 10 µM; actives 0.24% (n = 330,000);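 active = activation factor of at least 2 at 20 µM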
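System: mouse IAP enzyme. Reagent: CDP-Star chemiluminescent phosphatase substrate. Benchmarks: DMSO wells, no-enzyme wells. Times: 30 min enzyme-substrate-compound incubation at room temperature. Detection: luminescence from enzymatic CDP-Star hydrolysis. Doses: test compounds delivered from DMSO solution.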
mIAP inh = inhibitors of mouse IAP, primary screen, biochemical, luminescence, uHTS; intestinal alkaline phosphatase [Mus musculus]; purified mouse IAP, CDP-Star luminescence, 30 min; inhibition, % at 10 µM; actives 0.2% (n = 330,000); AID 2806, 2010;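 active = inhibition of at least 40% at 10 µM in the primary screen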;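 note: plate controls were DMSO with enzyme for no effect and no enzyme wells for full effect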
bIAP act = bovine intestinal alkaline phosphatase activators, primary screen, biochemical, bovine IAP, CDP-star luminescence; alkaline phosphatase, intestinal [Bos taurus]; purified bovine IAP, 30 min; hits give high values; fold of DMSO-control signal, blank-subtracted; activation factor at 20 µM; actives 0.17% (n = 200,000); AID 1016, 2008;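 active = activation factor of 2 or more at 20 µM, a signal rise over negative controls twice the positive control's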
hIAP act = human IAP activators, primary screen, biochemical, luminescence, uHTS; purified human IAP, CDP-Star luminescence, 30 min; hits give high values; 1 = vehicle-only enzyme, 0 = enzyme-free background; activation factor at 10 µM; actives 0.16% (n = 330,000);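 active = activation factor of the enzyme at least 2-fold when tested at 20 µM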
mIAP inh conf = inhibitors of mouse IAP, confirmation, biochemical, luminescence, single concentration; shares compounds with mIAP inh; purified mouse IAP, CDP-Star luminescence, 30 min; inhibition, % at 10 µM; actives 4.7% (n = 11,000); AID 434971, 2010;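 active = inhibition of at least 40% at 10 µM in either of the two replicates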;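 note: plate controls were DMSO wells with enzyme for no effect and buffer wells lacking enzyme for full effect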
Starred values were filed as active, the others as inactive; · = no result shown.

SMILES	bIAP inhibitor	hIAP inh	mIAP act	mIAP inh	bIAP act	hIAP act	mIAP inh conf
COc1ccc(NC(=O)Nc2cccc3c2O[C@H](CN(C)Cc2ccc(-c4ccccc4)cc2)[C@@H](C)CN([C@H](C)CO)C3=O)cc1	·	4	1.1	-15	·	0.96	·
CCOc1ccc(C2NC(=O)C(C#N)=C(S)N2c2cccc(C)c2)cc1OC (stereo unspecified)	9	5	0.93	7	0.9	0.95	·
Cn1nc(C(=O)NC(C)(C)C)c2ccccc21	7	-4	0.98	2	0.9	1	·
C[C@H](CO)N1C[C@H](C)[C@@H](CN(C)C(=O)Nc2ccc(C(F)(F)F)cc2)Oc2ccc(NC(=O)Nc3ccc(C(F)(F)F)cc3)cc2C1=O	·	-9	1.5	-50	·	1.1	·
CCCN1CCN(CCCNC(=O)c2ccc(CS(=O)c3ccccc3C)o2)CC1 (stereo unspecified)	·	8	0.94	6	·	0.92	·
COc1cccc(-c2csc(NC(=O)Nc3ccccc3)n2)c1	·	12	3.2*	-221	·	0.88	-111
COc1cccc(NC(=O)C2CCN(Cc3cnn(-c4ccccc4)c3-n3cccc3)CC2)c1	-299	0	2.8*	-180	4*	1	-101
OC(c1ccccc1)c1nc2ccccc2[nH]1 (stereo unspecified)	·	10	1	-1	·	0.9	·
O=C(N/N=C/c1ccc([N+](=O)[O-])o1)c1ccc(NS(=O)(=O)c2cccs2)cc1	·	-8	0.5	50*	·	1.1	59*
Cc1cc(=O)n2[nH]cc(C(=O)O)c2n1	9	5	0.47	53*	0.9	0.95	58*
C[C@H](CO)N1C[C@H](C)[C@@H](CN(C)S(=O)(=O)c2ccccc2)Oc2ccc(NC(=O)Cc3ccccc3)cc2C1=O	·	2	1.3	-26	·	0.98	·
